Source: publication PMC8994735 (Targeted Oncology, 2021)
Where two headings read alike, the source gives them in different places.

Tested on: East Asian patients with advanced nonhematologic malignancies
Type: in vivo, human
How it was run: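 AEs were graded by NCI CTCAE v4.03 in all patients receiving ≥ 1 oral dose, given once daily or once weekly in 28-day cycles for up to 12 months. Follow-up lasted 30 days after the last dose. Entry required ECOG 0–1, fasting glucose ≤ 130 mg/dL and triglycerides ≤ 300 mg/dL. Summaries were descriptive.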

[1] = QW dose escalation 20 mg (n = 3)
[2] = QW dose escalation 30 mg (n = 3)

With `CC(C)n1nc(-c2ccc3oc(N)nc3c2)c2c(N)ncnc21` [sapanisertib] the “Treatment-related AE hyperglycemia” value (QW arm) was 50%, the “Treatment-related AE nausea” value (QW arm) was 100% and the “AEs resulting in discontinuation” value [1] was 0 n (%). For the same compound, the “AEs resulting in dose interruption” value [1] was 2 (67) n (%), the “AEs resulting in dose reduction” value [1] was 0 n (%) and the “Any AE” value [1] was 3 (100) n (%). For the same compound, the “Any grade ≥ 3 AE” value [1] was 3 (100) n (%), the On-study deaths [1] was 0 n (%) and the SAEs [1] was 2 (67) n (%). The “Treatment-related AE” value [1] was 3 (100) n (%), the “Treatment-related SAEs” value [1] was 1 (33) n (%) and the “Treatment-related grade ≥ 3 AE” value [1] was 1 (33) n (%). The “AEs resulting in discontinuation” value [2] was 1 (33) n (%), the “AEs resulting in dose interruption” value [2] was 1 (33) n (%) and the “AEs resulting in dose reduction” value [2] was 0 n (%). The “Any AE” value [2] was 3 (100) n (%), the “Any grade ≥ 3 AE” value [2] was 1 (33) n (%) and the On-study deaths [2] was 0 n (%). For the same compound, the SAEs [2] was 1 (33) n (%), the “Treatment-related AE” value [2] was 3 (100) n (%) and the “Treatment-related SAEs” value [2] was 0 n (%). The “Treatment-related grade ≥ 3 AE” value [2] was 0 n (%), the “AE by preferred term: Abdominal pain” value (QW dosing n = 6) was 1 (17) n (%) and the “AE by preferred term: Alanine aminotransferase increased” value (QW dosing n = 6) was 3 (50) n (%). For the same compound, the “AE by preferred term: Anemia” value (QW dosing n = 6) was 1 (17) n (%), the “AE by preferred term: Aspartate aminotransferase increased” value (QW dosing n = 6) was 3 (50) n (%) and the “AE by preferred term: Blood alkaline phosphatase increased” value (QW dosing n = 6) was 4 (67) n (%). For the same compound, the “AE by preferred term: Blood bilirubin increased” value (QW dosing n = 6) was 2 (33) n (%), the “AE by preferred term: Decreased appetite” value (QW dosing n = 6) was 3 (50) n (%) and the “AE by preferred term: Diarrhea” value (QW dosing n = 6) was 1 (17) n (%). For the same compound, the “AE by preferred term: Erythema” value (QW dosing n = 6) was 1 (17) n (%), the “AE by preferred term: Fatigue” value (QW dosing n = 6) was 2 (33) n (%) and the “AE by preferred term: Gamma-glutamyltransferase increased” value (QW dosing n = 6) was 2 (33) n (%). For the same compound, the “AE by preferred term: Headache” value (QW dosing n = 6) was 1 (17) n (%), the “AE by preferred term: Hiccups” value (QW dosing n = 6) was 2 (33) n (%) and the “AE by preferred term: Hyperglycemia” value (QW dosing n = 6) was 4 (67) n (%). The “AE by preferred term: Hypokalemia” value (QW dosing n = 6) was 1 (17) n (%), the “AE by preferred term: Lymphocyte count decreased” value (QW dosing n = 6) was 1 (17) n (%) and the “AE by preferred term: Nausea” value (QW dosing n = 6) was 6 (100) n (%). For the same compound, the “AE by preferred term: Platelet count decreased” value (QW dosing n = 6) was 1 (17) n (%), the “AE by preferred term: Pyrexia” value (QW dosing n = 6) was 1 (17) n (%) and the “AE by preferred term: Stomatitis” value (QW dosing n = 6) was 2 (33) n (%). For the same compound, the “AE by preferred term: Vomiting” value (QW dosing n = 6) was 3 (50) n (%), the “AE by preferred term: Weight decreased” value (QW dosing n = 6) was 3 (50) n (%) and the “Grade ≥ 3 AE: Alanine aminotransferase increased” value (QW dosing n = 6) was 1 (17) n (%). The “Grade ≥ 3 AE: Aspartate aminotransferase increased” value (QW dosing n = 6) was 1 (17) n (%), the “Grade ≥ 3 AE: Cholangitis acute” value (QW dosing n = 6) was 1 (17) n (%) and the “Grade ≥ 3 AE: Enteritis” value (QW dosing n = 6) was 1 (17) n (%). For the same compound, the “Grade ≥ 3 AE: Gamma-glutamyltransferase increased” value (QW dosing n = 6) was 2 (33) n (%), the “Grade ≥ 3 AE: Hyperglycemia” value (QW dosing n = 6) was 1 (17) n (%) and the “Grade ≥ 3 AE: Lymphocyte count decreased” value (QW dosing n = 6) was 1 (17) n (%). The “Grade ≥ 3 AE: Malignant neoplasm progression” value (QW dosing n = 6) was 1 (17) n (%), the “Patients with ≥ 1 grade 3 or higher AE” value (QW dosing n = 6) was 4 (67) n (%) and the “AEs resulting in discontinuation” value (QW total (n = 6)) was 1 (17) n (%). For the same compound, the “AEs resulting in dose interruption” value (QW total (n = 6)) was 3 (50) n (%), the “AEs resulting in dose reduction” value (QW total (n = 6)) was 0 n (%) and the “Any AE” value (QW total (n = 6)) was 6 (100) n (%). The “Any grade ≥ 3 AE” value (QW total (n = 6)) was 4 (67) n (%), the On-study deaths (QW total (n = 6)) was 0 n (%) and the SAEs (QW total (n = 6)) was 3 (50) n (%). The “Treatment-related AE” value (QW total (n = 6)) was 6 (100) n (%), the “Treatment-related SAEs” value (QW total (n = 6)) was 1 (17) n (%) and the “Treatment-related grade ≥ 3 AE” value (QW total (n = 6)) was 1 (17) n (%). The “AE by preferred term: Abdominal pain” value (Total n = 28) was 4 (14) n (%), the “AE by preferred term: Alanine aminotransferase increased” value (Total n = 28) was 7 (25) n (%) and the “AE by preferred term: Anemia” value (Total n = 28) was 6 (21) n (%). The “AE by preferred term: Aspartate aminotransferase increased” value (Total n = 28) was 9 (32) n (%), the “AE by preferred term: Blood alkaline phosphatase increased” value (Total n = 28) was 4 (14) n (%) and the “AE by preferred term: Blood bilirubin increased” value (Total n = 28) was 2 (7) n (%). For the same compound, the “AE by preferred term: Constipation” value (Total n = 28) was 4 (14) n (%), the “AE by preferred term: Decreased appetite” value (Total n = 28) was 14 (50) n (%) and the “AE by preferred term: Diarrhea” value (Total n = 28) was 3 (11) n (%). The “AE by preferred term: Erythema” value (Total n = 28) was 3 (11) n (%), the “AE by preferred term: Erythema multiforme” value (Total n = 28) was 2 (7) n (%) and the “AE by preferred term: Fatigue” value (Total n = 28) was 9 (32) n (%). The “AE by preferred term: Gamma-glutamyltransferase increased” value (Total n = 28) was 4 (14) n (%), the “AE by preferred term: Gastrointestinal inflammation” value (Total n = 28) was 2 (7) n (%) and the “AE by preferred term: Headache” value (Total n = 28) was 3 (11) n (%). The “AE by preferred term: Hiccups” value (Total n = 28) was 2 (7) n (%), the “AE by preferred term: Hyperglycemia” value (Total n = 28) was 13 (46) n (%) and the “AE by preferred term: Hypokalemia” value (Total n = 28) was 4 (14) n (%). The “AE by preferred term: Lymphocyte count decreased” value (Total n = 28) was 5 (18) n (%), the “AE by preferred term: Nausea” value (Total n = 28) was 17 (61) n (%) and the “AE by preferred term: Neutrophil count decreased” value (Total n = 28) was 2 (7) n (%). For the same compound, the “AE by preferred term: Platelet count decreased” value (Total n = 28) was 7 (25) n (%), the “AE by preferred term: Pruritus” value (Total n = 28) was 2 (7) n (%) and the “AE by preferred term: Pyrexia” value (Total n = 28) was 5 (18) n (%). The “AE by preferred term: Rash erythematous” value (Total n = 28) was 2 (7) n (%), the “AE by preferred term: Rash maculo-papular” value (Total n = 28) was 5 (18) n (%) and the “AE by preferred term: Rash pustular” value (Total n = 28) was 2 (7) n (%). For the same compound, the “AE by preferred term: Stomatitis” value (Total n = 28) was 16 (57) n (%), the “AE by preferred term: Urticaria” value (Total n = 28) was 3 (11) n (%) and the “AE by preferred term: Vomiting” value (Total n = 28) was 8 (29) n (%). The “AE by preferred term: Weight decreased” value (Total n = 28) was 10 (36) n (%), the “AE by preferred term: White blood cell count decreased” value (Total n = 28) was 4 (14) n (%) and the “Grade ≥ 3 AE: Acute myocardial infarction” value (Total n = 28) was 1 (4) n (%). For the same compound, the “Grade ≥ 3 AE: Alanine aminotransferase increased” value (Total n = 28) was 1 (4) n (%), the “Grade ≥ 3 AE: Aspartate aminotransferase increased” value (Total n = 28) was 2 (7) n (%) and the “Grade ≥ 3 AE: Blood creatine phosphokinase increased” value (Total n = 28) was 1 (4) n (%). The “Grade ≥ 3 AE: Cholangitis acute” value (Total n = 28) was 1 (4) n (%), the “Grade ≥ 3 AE: Decreased appetite” value (Total n = 28) was 1 (4) n (%) and the “Grade ≥ 3 AE: Diarrhea” value (Total n = 28) was 1 (4) n (%). For the same compound, the “Grade ≥ 3 AE: Enteritis” value (Total n = 28) was 1 (4) n (%), the “Grade ≥ 3 AE: Gamma-glutamyltransferase increased” value (Total n = 28) was 3 (11) n (%) and the “Grade ≥ 3 AE: Gastrointestinal inflammation” value (Total n = 28) was 1 (4) n (%). The “Grade ≥ 3 AE: Genital herpes” value (Total n = 28) was 1 (4) n (%), the “Grade ≥ 3 AE: Gingivitis” value (Total n = 28) was 1 (4) n (%) and the “Grade ≥ 3 AE: Hyperglycemia” value (Total n = 28) was 1 (4) n (%). The “Grade ≥ 3 AE: Jaundice cholestatic” value (Total n = 28) was 1 (4) n (%), the “Grade ≥ 3 AE: Lymphocyte count decreased” value (Total n = 28) was 3 (11) n (%) and the “Grade ≥ 3 AE: Malignant neoplasm progression” value (Total n = 28) was 1 (4) n (%). The “Grade ≥ 3 AE: Nausea” value (Total n = 28) was 2 (7) n (%), the “Grade ≥ 3 AE: Neutrophil count decreased” value (Total n = 28) was 1 (4) n (%) and the “Grade ≥ 3 AE: Platelet count decreased” value (Total n = 28) was 1 (4) n (%). For the same compound, the “Grade ≥ 3 AE: Post herpetic neuralgia” value (Total n = 28) was 1 (4) n (%), the “Grade ≥ 3 AE: Pruritus” value (Total n = 28) was 1 (4) n (%) and the “Grade ≥ 3 AE: Rash maculo-papular” value (Total n = 28) was 2 (7) n (%). For the same compound, the “Grade ≥ 3 AE: Rash pustular” value (Total n = 28) was 1 (4) n (%), the “Grade ≥ 3 AE: Renal impairment” value (Total n = 28) was 1 (4) n (%) and the “Grade ≥ 3 AE: Sepsis” value (Total n = 28) was 1 (4) n (%). The “Grade ≥ 3 AE: Stomatitis” value (Total n = 28) was 2 (7) n (%), the “Grade ≥ 3 AE: Urticaria” value (Total n = 28) was 1 (4) n (%) and the “Grade ≥ 3 AE: White blood cell count decreased” value (Total n = 28) was 1 (4) n (%). The “Patients with ≥ 1 grade 3 or higher AE” value (Total n = 28) was 18 (64) n (%), the “Patients reporting at least one AE” value (across all doses) was 100% and the “Discontinued treatment due to AEs” value (both arms) was “Four”. For the same compound, the On-study deaths (whole study) was “no on-study deaths”.
